Laboratory results taken from ChEMBL document CHEMBL3612059, “Synthesis of 1,2-benzisoxazole tethered 1,2,3-triazoles that exhibit anticancer activity in acute myeloid leukemia cell lines by inhibiting histone deacetylases, and inducing p21 and tubulin acetylation” (Bioorg Med Chem, 2015).
Calls of active or inactive are those of the source. The rule behind the calls is not given here.

Key:
[1] = tested on: MOLM-13 (Homo sapiens); test: Induction of apoptosis in human MOLM13 cells assessed as necrotic cells at 2.5 uM after 72 hrs by Annexin V-FITC/propidium iodide staining-based flow cytometric analysis (reference value: 3%)
[2] = tested on: MOLM-14; test: Cytotoxicity against human MOLM14 cells assessed as cell viability measured at 96 hrs by MTT assay; assay type: functional, cell-based; conditions: MOLM-14, 96 h
How it was run: (§1)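 AML cells kept in RPMI with 10 % FBS and 1 % penicillin-streptomycin at 37 °C, 5 % CO₂, mycoplasma-screened. Seeded at 8,000 cells/well across a range of concentrations and read at several times up to 96 h. MTT added to 0.5 mg/ml final for 3 h at 37 °C, formazan dissolved in SDS-HCl, absorbance read at 570 nm. IC50 taken from the dose-response curves.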

[3] = tested on: MOLM-13 (Homo sapiens); test: Induction of apoptosis in human MOLM13 cells assessed as upregulation of cleaved caspase-9 expression after 24 hrs by Western blot analysis
[4] = Inhibition of cyclin D protein expression in human MOLM13 cells by Western blot analysis; assay type: functional, cell-based; conditions: MOLM-13
[5] = tested on: MV4-11; test: Induction of apoptosis in human MV4-11 cells assessed as late apoptotic cells at 10 uM after 72 hrs by Annexin V-FITC/propidium iodide staining-based flow cytometric analysis (reference value: 2%); assay type: functional
How it was run: (§2)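 100,000 cells per well treated with 2.5, 5.0 or 10 μM for 72 h. Washed in ice-cold Ca/Mg-free PBS, resuspended in 100 μl binding buffer, stained with 5 μl PI plus 3 μl annexin V-FITC for 15 min in the dark, then read immediately by flow cytometry. Quadrants scored as live, early apoptotic, late apoptotic and necrotic.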

[6] = tested on: MOLM-14; test: Induction of apoptosis in human MOLM14 cells assessed as late apoptotic cells at 2.5 uM after 72 hrs by Annexin V-FITC/propidium iodide staining-based flow cytometric analysis (reference value: 2%); assay type: functional
How it was run: as §2

[7] = target: T1, Protein deacetylase HDAC6 (Homo sapiens) (UniProt Q9UBN7); test: Inhibition of HDAC6 in human MOLM14 cells assessed as increase in acetylation of tubulin at lysine 40 by Western blot analysis; assay type: cell-based; conditions: MOLM-14
T1 sequence (whole entry): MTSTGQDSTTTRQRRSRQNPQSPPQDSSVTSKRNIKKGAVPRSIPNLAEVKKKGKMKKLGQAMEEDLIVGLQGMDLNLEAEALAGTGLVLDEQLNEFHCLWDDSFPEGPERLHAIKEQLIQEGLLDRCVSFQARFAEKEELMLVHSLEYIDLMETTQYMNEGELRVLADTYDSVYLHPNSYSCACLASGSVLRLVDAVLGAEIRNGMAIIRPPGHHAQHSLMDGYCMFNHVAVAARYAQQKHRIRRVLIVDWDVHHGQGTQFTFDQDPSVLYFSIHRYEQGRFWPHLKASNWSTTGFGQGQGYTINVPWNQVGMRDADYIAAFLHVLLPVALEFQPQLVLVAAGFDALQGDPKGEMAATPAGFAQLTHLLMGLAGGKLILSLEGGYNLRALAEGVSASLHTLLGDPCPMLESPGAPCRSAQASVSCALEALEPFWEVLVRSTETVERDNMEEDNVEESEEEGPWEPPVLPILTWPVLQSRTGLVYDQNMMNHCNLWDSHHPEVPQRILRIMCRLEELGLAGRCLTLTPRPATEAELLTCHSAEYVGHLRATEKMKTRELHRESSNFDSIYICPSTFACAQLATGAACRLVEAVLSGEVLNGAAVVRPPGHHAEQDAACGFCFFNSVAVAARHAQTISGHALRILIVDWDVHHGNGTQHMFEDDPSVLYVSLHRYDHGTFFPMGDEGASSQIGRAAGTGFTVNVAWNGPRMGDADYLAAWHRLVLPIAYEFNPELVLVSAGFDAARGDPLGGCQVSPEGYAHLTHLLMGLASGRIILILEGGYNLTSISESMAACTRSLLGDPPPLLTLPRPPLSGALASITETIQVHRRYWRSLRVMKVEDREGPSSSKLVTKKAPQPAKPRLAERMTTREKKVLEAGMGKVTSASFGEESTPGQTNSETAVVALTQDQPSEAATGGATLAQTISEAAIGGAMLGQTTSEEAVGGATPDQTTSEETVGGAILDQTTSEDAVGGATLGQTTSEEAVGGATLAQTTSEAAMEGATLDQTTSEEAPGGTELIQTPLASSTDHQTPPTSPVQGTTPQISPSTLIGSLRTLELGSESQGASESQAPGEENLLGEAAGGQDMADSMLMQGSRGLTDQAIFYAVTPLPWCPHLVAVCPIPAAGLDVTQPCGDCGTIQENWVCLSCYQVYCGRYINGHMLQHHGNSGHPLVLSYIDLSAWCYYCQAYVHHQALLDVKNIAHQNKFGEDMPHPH

[8] = tested on: MOLM-14; test: Induction of apoptosis in human MOLM14 cells assessed as late apoptotic cells at 10 uM after 72 hrs by Annexin V-FITC/propidium iodide staining-based flow cytometric analysis (reference value: 2%); assay type: functional
How it was run: as §2

[9] = tested on: MOLM-14; test: Induction of apoptosis in human MOLM14 cells assessed as necrotic cells at 5 uM after 72 hrs by Annexin V-FITC/propidium iodide staining-based flow cytometric analysis (reference value: 1%); assay type: functional
How it was run: as §2

[10] = tested on: MOLM-13 (Homo sapiens); test: Induction of apoptosis in human MOLM13 cells assessed as early apoptotic cells at 5 uM after 72 hrs by Annexin V-FITC/propidium iodide staining-based flow cytometric analysis (reference value: 11%)
[11] = tested on: MV4-11; test: Induction of apoptosis in human MV4-11 cells assessed as early apoptotic cells at 10 uM after 72 hrs by Annexin V-FITC/propidium iodide staining-based flow cytometric analysis (reference value: 7%); assay type: functional
How it was run: as §2

[12] = tested on: MOLM-14; test: Cytotoxicity against human MOLM14 cells assessed as cell viability at 0.25 to 5 uM by MTT assay; assay type: functional, cell-based
How it was run: as §1

[13] = tested on: MOLM-13 (Homo sapiens); test: Induction of apoptosis in human MOLM13 cells after 72 hrs by Annexin V-FITC/propidium iodide staining-based flow cytometric analysis
[14] = target: T1, Protein deacetylase HDAC6 (Homo sapiens); test: Inhibition of HDAC6 in human MV4-11 cells assessed as increase in acetylation of tubulin at lysine 40 by Western blot analysis; assay type: cell-based
[15] = tested on: MV4-11; test: Induction of apoptosis in human MV4-11 cells assessed as late apoptotic cells at 2.5 uM after 72 hrs by Annexin V-FITC/propidium iodide staining-based flow cytometric analysis (reference value: 2%); assay type: functional
How it was run: as §2

[16] = tested on: MV4-11; test: Cytotoxicity against human MV4-11 cells assessed as cell viability measured at 96 hrs by MTT assay; assay type: functional, cell-based; conditions: MV4-11, 96 h
How it was run: as §1

[17] = tested on: MV4-11; test: Cytotoxicity against human MV4-11 cells assessed as cell viability after 72 hrs by MTT assay; assay type: functional, cell-based; conditions: MV4-11, 72 h
How it was run: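 MV4-11 cells, 8,000/well, exposed for 72 h to […]. MTT added to 0.5 mg/ml final for 3 h at 37 °C, SDS-HCl solubilization, A570 read. Percent inhibition normalized to diluent controls. Three independent experiments in quadruplicate, mean ± SD.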

For `c1ccc(Oc2ccc(-c3cn(-c4noc5ccccc45)nn3)cc2)cc1`, which Activity [1] is on record?
The Activity was 14%.

What about the IC50 [2] of the same compound?
The IC50 was 2000 nM.

What about the Activity [3] of the same compound?
Its Activity is “Dose-dependent effect”.

And the inhibition [4]?
Its inhibition is “Dose-dependent effect”.

And the Activity [5]?
The Activity was 26%.

And the Activity [6]?
Its Activity is 26%.

What about the inhibition [7] of the same compound?
The inhibition was “Active”.

What about the Activity [8] of the same compound?
Its Activity is 30%.

What about the Activity [9] of the same compound?
The Activity was 7%.

What about the Activity [10] of the same compound?
The Activity was 19%.

What about the Activity [11] of the same compound?
Its Activity is 20%.

And the Activity [12]?
The Activity was “Dose-dependent effect”.

And the Activity [13]?
Its Activity is “Dose-dependent effect”.

And the inhibition [14]?
The inhibition was “Active”.

What about the Activity [15] of the same compound?
The Activity was 15%.

What about the IC50 [16] of the same compound?
Its IC50 is 2500 nM.

And the IC50 [17]?
Its IC50 is 2000 nM.
